Molecules are shown by their SMILES.

The data set is described as follows: Toxicity liver stage against HepG2, at 10uM. It counts as cell-based. The settings on record: human, HepG2-A16-CD81EGFP cells; read-out: INHIBITION
On the set-up: test concentration 10 uM, cell line HepG2-A16-CD81EGFP. In short, it runs like this: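 Uninfected HepG2-A16-CD81EGFP cells, 3 × 10^3 per well, 1536-well, plated on prespotted compound at 10 μM final, parasite-free screening media added to match infected plates; puromycin 10 μM positive, DMSO 0.5% negative; run in parallel with 48 h PbLuc assay at 37 °C, 5% CO2; viability by CellTiter-Glo luminescence, normalized to controls.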
Consider `Cn1ccnc1CNC[C@H]1Cn2cc(-c3ccccc3)nc2CO1`, for which the cytotoxicity at 10 µM is -6.09%. As for `c1cc(-c2noc([C@@H]3CCCN3CC3CC3)n2)cc(N2CCCC2)n1`, the cytotoxicity at 10 µM amounted to 4.12%. The value for `CS(=O)(=O)N1C[C@@H]2OCC(=O)N(CC3CCC3)[C@@H]2C1` was 8.94%. `COCCNC(=O)[C@@H](C)[C@@H]1CCc2c(C)cc(OCC(=O)O)c(C)c2C1`: the cytotoxicity at 10 µM came to 0.523%. For `c1cncc(O[C@H]2COCCN(CC3CC3)C2)c1`, the cytotoxicity at 10 µM amounted to 3.38%.

Consider `CCn1nc(Br)nc1Sc1ccccc1NC(C)=O`, for which the cytotoxicity at 10 µM is -6.17%. The value for `O=C(Cc1ccccc1Cl)NCC1CCN(Cc2ccsc2)CC1` was -9.12%; that for `O=C(Nc1nc2c(s1)CN(S(=O)(=O)C1CC1)CC2)c1ccsc1` was 24.9%; that for `CCOc1ccccc1NC(=O)Nc1cc(N2CCCC2)ncn1` was -0.113%. As for `CCN(CC)C(=O)c1nc2c(s1)CCN(C(=O)CCC(=O)OC)CC2`, the cytotoxicity at 10 µM worked out at 12.9%. For `O=C(c1ncn2c(C3CCN(CC4CC4)CC3)ccnc12)N1CCCC1` the value was -3%; for `O=C(NCC1CCOCC1)[C@@H]1C[C@@H]2[C@@H](CCN2Cc2ccoc2)O1`, 5%. For `CNC(=O)N1CCC2(CC1)CC[C@@]1(C(=O)NC)CN(S(C)(=O)=O)C[C@@H]21` the value was -3.91%; for `Cc1ccc(N2CC[C@H]3OCC[C@@]3(C(=O)NCC3CC3)C2)nn1`, 3.22%.

Turning to `Cc1noc(C)c1CN1CCC2(CC1)NC(=O)CC2c1cnn(C)c1` (stereo unspecified), the cytotoxicity at 10 µM worked out at 5.64%. For `Cc1ccc(C(=O)N2CCc3ncnc(C)c3CC2)cn1` the value was 9.75%; for `CCc1c(C)nc2n(c1=O)CC(C(=O)Nc1nccs1)CS2` (stereo unspecified), 1.83%. The value for `O=C(Cn1cc(C(=O)O)ccc1=O)Nc1ccc(F)cc1Cl` was 0.381%. For `Cc1cc2nc(SCC(=O)NC(C)C)n(Cc3ccco3)c(O)c-2n1` the value was 10.5%. Regarding `COCCCNC(=O)CCn1nc(C)c2ccccc21`, the cytotoxicity at 10 µM amounted to 9.87%.

For `COc1ccc(-c2cc(C3CCCCCN3S(C)(=O)=O)on2)cc1` (stereo unspecified), the cytotoxicity at 10 µM stood at 0.46%. `CS(=O)(=O)c1cc(Cl)cnc1C1CCN(C(=O)C2CCCO2)CC1` (stereo unspecified): the cytotoxicity at 10 µM came out at 4.38%. The value for `N#Cc1ccc(S(=O)(=O)Nc2ccc(N3CCOCC3)cn2)cc1` was 0.966%. The value for `CC(C)Cc1nc(CS(=O)(=O)C(C)C(=O)N2CCOCC2)no1` (stereo unspecified) was 3.13%; that for `Cc1nn(C)c2ncc(NC(=O)N(C)Cc3cnn(C)c3)cc12` was -0.768%. For `CN(CCc1nc(-c2cccc(Cl)c2)no1)CCn1cccn1` the value was 8.86%; for `O=C(NC(C1CC1)C1CC1)c1cccc[n+]1[O-]`, 10.8%. In the case of `CNC(=O)[C@@H](C)NC(=O)c1cc(-c2ccc(F)cc2)c(C)s1`, the cytotoxicity at 10 µM is -5.2%.

Take `CC(Oc1ccc(F)c(F)c1)C(=O)N(CC(N)=O)C1CCCC1` (stereo unspecified): the cytotoxicity at 10 µM is -0.146%. For `O=C(OCc1cccc(F)c1)c1cccc(C(=O)N2CCCC2)n1` the value was -1.6%; for `NC(=O)Nc1cccc(CNC(=O)CCCOCc2ccccc2)c1`, -8.06%. The value for `Cc1cc(C2CCCN(C(=O)COc3ccc(F)cc3F)C2)n[nH]1` (stereo unspecified) was 5.93%.

`O=C1CN(C(=O)CSC2CCCc3ccccc32)CCN1` (stereo unspecified): the cytotoxicity at 10 µM is -9.45%. For `Cn1cc(C(=O)CC2CCCN2C(=O)c2ccc(Cl)o2)cn1` (stereo unspecified) the value was -4.57%; for `Cc1cccc2nc(CNC(=O)N3CCC(N4CC=CC4)C3)cn12` (stereo unspecified), 5.88%. For `CC(=O)N(Cc1ncc(C)o1)C1CCN(CCc2ccncc2)C1` (stereo unspecified) the value was 1.3%; for `CCC(CC)c1cc(CNC(=O)N2CCCN(C(C)=O)CC2)on1`, -7.55%; for `Cc1noc(CCCC(=O)NC(C)c2nnc3n2CCC3)n1` (stereo unspecified), 0.259%. The value for `CCOCCN1CCN(Cc2nnc(C3CC3)o2)CC1` was 1.95%; that for `CCC(CC)C(=O)NCCC(=O)N1CCN(c2ccccn2)CC1` was 4.65%; that for `O=C1CCC(=O)N1CCN1CCOC(c2ccsc2)C1` (stereo unspecified) was 7.55%.

Turning to `COCCOCCNS(=O)(=O)C1CS(=O)(=O)c2ccccc21` (stereo unspecified), the cytotoxicity at 10 µM was -15.3%. For `Cn1ccnc1CCNS(=O)(=O)Cc1cccc(C#N)c1` the value was 0.867%; for `Cc1cccc(OC2CCN(c3ncc(C#N)cc3Cl)CC2)n1`, 8.13%. With `CCc1noc(CS(=O)(=O)C/C=C/c2ccccc2)n1`, the cytotoxicity at 10 µM was -18.4%. The value for `Cc1noc(CCCC(=O)Nc2cc(C(F)(F)F)c[nH]c2=O)n1` was -10.8%; that for `COc1ccc(NC2CCN(C3CC3)C2=O)cn1` (stereo unspecified) was -10%.

As to `CS(=O)(=O)c1cccc(S(=O)(=O)NC(=O)CC2CCCC2)c1`, the cytotoxicity at 10 µM was -7.59%. For `CN(Cc1nnc(C2CCC2)o1)C(C(N)=O)c1cccc(F)c1` (stereo unspecified) the value was 16.7%; for `O=C(NCC1CCCCO1)c1ccc(-c2cccs2)[nH]c1=O` (stereo unspecified), -7.03%. As to `CCC(CC)c1nnc(NC(=O)N2CCC(C(N)=O)CC2)s1`, the cytotoxicity at 10 µM is 8.26%.

Regarding `CCOc1ccnc(N2CCN(C(=O)CCc3ccsc3)CC2)n1`, the cytotoxicity at 10 µM stood at 8.15%. For `O=C(O)c1ccc(S(=O)(=O)Nc2cccc(CC(F)(F)F)c2)c(F)c1` the value was -6.19%; for `CCCN1C(=O)C2(CCCCC2)NC1c1cn(C)c(=O)n(C)c1=O` (stereo unspecified), 4.45%. The value for `O=C(NCC1CCS(=O)(=O)C1)c1sccc1-c1ccc(F)cc1` (stereo unspecified) was -1.79%; that for `Cc1ccc(C(=O)NC(C)CN2CCCC2=O)c(=O)[nH]1` (stereo unspecified) was -0.524%. For `Cn1cc2c(n1)C(COCC1CC1)CN(Cc1ccccn1)C2` (stereo unspecified) the value was -1.8%; for `Cc1ncc(-c2ccnc(N3CCCCCC3)n2)c(-c2cccnc2)n1`, 6.21%. For the molecule `CCc1nnsc1-c1nc(C(C)C)nn1-c1ccc2c(c1)OCO2`, the cytotoxicity at 10 µM is -9.69%. The value for `O=C1CC2(CCN(Cc3ncc[nH]3)CC2)CN1Cc1ccc(Cl)cc1` was 5.85%. For `CC(C)(C)N1CC(C(=O)NCc2noc(Cc3ccccc3)n2)CC1=O` (stereo unspecified) the value was 0.824%; for `CO[C@H]1CN(C(C)C)C[C@@H]1NC(=O)Nc1cccc(SC)c1`, 2.85%; for `COC(=O)N1CCCCC1C(=O)N1CCN(c2ncccc2C)CC1` (stereo unspecified), 3.37%. For `CCN(CC)Cc1cc(C(=O)N2CCC3(CC2)NCCNC3=O)c(C)o1` the value was 4.01%; for `CN1CC2(CCN(C(=O)CCCOCc3ccccc3)C2)OC1=O` (stereo unspecified), 4.49%.

In the case of `CN(CCc1ccccn1)[C@@H]1CCN(c2cc(C(N)=O)ccn2)C[C@H]1O`, the cytotoxicity at 10 µM is -9.17%. For `CC(=O)N1CCNCC1c1cccc(C(=O)N(C)C)c1` (stereo unspecified) the value was 4.45%; for `Cc1ccc(-c2nc(CNC3CCc4ncnn4C3)co2)cc1` (stereo unspecified), -3.75%; for `COc1ccccc1C(=O)Nc1cc(CC(C)C)nn1C`, -12.5%. For `Cc1cccc(OCCNC(=O)CN2CCCC2Cn2cncn2)c1` (stereo unspecified) the value was -4.03%. For `CN(CCC(F)(F)F)C(=O)c1nc(S(C)(=O)=O)n2ccccc12` the value was -7.51%. With `Cc1nc(CN2CCCN(C(=O)CCc3ccco3)CC2)cs1`, the cytotoxicity at 10 µM was 0.386%. The value for `CCNC(c1ccc(C)cc1)c1cccnc1` (stereo unspecified) was 0.533%. For `COc1ccc(CCNC(=O)NCC(O)c2cccc(F)c2)cc1` (stereo unspecified) the value was -6.33%.

As to `O=C(CCn1cccn1)N1CCN(CC(F)F)CC1`, the cytotoxicity at 10 µM was -5.11%. For `CN(Cc1ncc[nH]1)CC(c1cccs1)N1CCOCC1` (stereo unspecified) the value was -4.22%. The value for `CC(NC(=O)NCCCOC1CCCCC1)c1nncn1C` (stereo unspecified) was -7.47%; that for `CC(C)(C)c1nnc(CN2CCCC(Cn3cncn3)C2)o1` (stereo unspecified) was -6.31%; that for `Cc1nc(C)n(CC2CCCN(CC(=O)Nc3nncs3)C2)n1` (stereo unspecified) was -3.79%.

Regarding `Cc1cc(CN2CCN(C(=O)NC(C)Cn3ccnc3)CC2)no1` (stereo unspecified), the cytotoxicity at 10 µM was -8.54%.

For the molecule `N#CC1(C(=O)N2CCN(Cc3cscn3)CC2)CCCC1`, the cytotoxicity at 10 µM was -8.08%. For `CCc1nc(CN(C(C)=O)C2CCN(Cc3cnc(C)cn3)C2)no1` (stereo unspecified) the value was -4.51%; for `CCCC(Nc1c(C#N)c(=O)n(C)c(=O)n1C)c1ccc(F)cc1F` (stereo unspecified), -13.2%. The value for `CC(CC#N)NC(=O)c1cc(Br)c2c(c1)OCCO2` (stereo unspecified) was 5.56%. As to `O=C(COc1cccc(Br)c1)N1CCOCC1c1ncon1` (stereo unspecified), the cytotoxicity at 10 µM was -9.36%. Take `CC(Cn1cccn1)NC(=O)NCc1ccc(S(N)(=O)=O)cc1` (stereo unspecified): the cytotoxicity at 10 µM is 3.63%. For `CC(C(=O)Nc1ncccn1)N1CCCN(c2nccs2)CC1` (stereo unspecified) the value was -2.55%; for `Cc1nc(COC[C@H]2CCC[C@@]23CN(C(C)C)CCO3)cs1`, -86.7%; for `Cn1cc(CN2CCC(F)(F)C3(CCN(c4ncc(F)cn4)C3)C2)cn1` (stereo unspecified), 1.2%. The value for `CN(C)c1ccc(CNCc2cnc(N3CCOCC3)nc2)cn1` was 9.44%. Consider `CC1=N[C@@]2(CC[C@@H]3CN(CC4CC4)C[C@@H]32)C(=O)N1CC1CC1`, for which the cytotoxicity at 10 µM was found to be 3.82%.

`O=C(c1n[nH]c2c1CN(C1CCOC1)CC2)N1CCCC1` (stereo unspecified): the cytotoxicity at 10 µM is -1.07%. The value for `c1csc(CN2C[C@H](OCC3CC3)[C@H]3COC[C@H]32)n1` was 2.57%.

As to `CCc1ccc(CN2CCc3ncnc(N4CCOCC4)c3CC2)o1`, the cytotoxicity at 10 µM is -2.05%.

With `COCC1CC2(CCN(Cc3ccncc3)CC2)CN1C(C)C` (stereo unspecified), the cytotoxicity at 10 µM came to 1.73%. The value for `CCCn1nccc1NC(=O)CN1CCc2c(nc(C(C)C)n2C)C1` was 4.02%.
